In the array DNA melting data of Ke et al. (doi:10.1101/2024.01.08.574731):

Experiments:
[1] = melting temperature; fluorescence melt of hairpins on a sequencing array, two-state fit, raised by 9.35 °C to match UV melts; conditions: sodium 0.088 M
How it was run: (§1)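 Library hairpins on a sequenced MiSeq flow cell carried annealed Cy3 and quencher oligos, and their Cy3 fluorescence was imaged in 50 mM Na-HEPES pH 8.0 with 25 mM NaCl, in 2.5 °C steps up to 60 °C. Signals were normalised to Cy3 before quenching and to control constructs. Melting temperature and folding enthalpy were obtained from bootstrapped two-state fits, combined by inverse-variance weighting across four replicates, and the fitted temperatures were then raised by 9.35 °C to match UV melts.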

[2] = folding enthalpy; higher = less favourable; fluorescence melt of hairpins on a sequencing array, two-state fit; conditions: sodium 0.088 M
How it was run: as §1

| Sequence | Tm [1] [°C] | folding enthalpy [2] [kcal/mol] |
| --- | --- | --- |
| GCGTCGCGAAAGCGCAGC ((..(((....)))..)) | 57.5 | -19.9 |
| GCGTCGCGAAAGCGCTGC ((..(((....)))..)) | 50.2 | -16.3 |
| GCGTCGCGAAAGCGGGGC ((..(((....)))..)) | 67.4 | -29 |
| GCGTCGCGAAAGCTCCGC (((..((....))..))) | 46.8 | -21.1 |
| GCGTCGCGAAAGCTTCGC (((..((....))..))) | 53.5 | -19.7 |
| GCGTCGGGAAACCGGTGC ((..(((....)))..)) | 48.7 | -21.2 |
| GCGTCGGGACGC ((((....)))) | 66 | -20.2 |
| GCGTCGGTACGC ((((....)))) | 52.8 | -19.3 |
| GCGTCGTGACGC ((((....)))) | 68.4 | -22.7 |
| GCGTCTAAACGC ((((....)))) | 54.4 | -23 |
| GCGTCTCCACGC ((((....)))) | 52 | -21.4 |
| GCGTCTGAACGC ((((....)))) | 54 | -25.2 |
| GCGTCTGGACGC ((((....)))) | 59.8 | -34.1 |
| GCGTGAAGACGC ((((....)))) | 58.3 | -23 |
| GCGTGACCGAAAGGTCGC (((..(((....)))))) | 51.6 | -10.1 |
| GCGTGAGAAATCACGC ((((((....)))))) | 69 | -29.5 |
| GCGTGAGCGAAAGCTCGC (((..(((....)))))) | 53 | -10.4 |
| GCGTGAGGACGC ((((....)))) | 50.8 | -18.9 |
| GCGTGAGTACGC ((((....)))) | 52.5 | -19.9 |
| GCGTGCAGACGC ((((....)))) | 62.5 | -20.4 |
| GCGTGCATACGC ((((....)))) | 68.7 | -24.6 |
| GCGTGCGAAAGCACACGC ((((((....)))..))) | 64.5 | -15 |
| GCGTGCGAAAGCACCGC ((((((....))).))) | 67.2 | -13.8 |
| GCGTGCGAAAGCATTCGC ((((((....)))..))) | 52.4 | -16.8 |
| GCGTGCGGAAACACACGC (((((.(....).))))) | 58.5 | -40.2 |

| Sequence | Tm [1] [°C] | folding enthalpy [2] [kcal/mol] |
| --- | --- | --- |
| GCGTGCGGACGC ((((....)))) | 54.7 | -15.6 |
| GCGTGCTTACGC ((((....)))) | 54.9 | -16.9 |
| GCGTGGACGAAAGTCCGC (((..(((....)))))) | 52.8 | -11.3 |
| GCGTGGCCACGC ((((....)))) | 62.8 | -43.9 |
| GCGTGGCGAAAGCCCTGC ((..(((....)))..)) | 47.2 | -18.3 |
| GCGTGGCGAAAGCGAAGC ((.(.((....)).).)) | 50.5 | -16.9 |
| GCGTGGCGAAAGCGAGGC ((.(.((....)).).)) | 51.1 | -16.8 |
| GCGTGGCGAAAGCGTCGC (((..((....))..))) | 58.7 | -22.6 |
| GCGTGGCGAAAGCTATGC ((.(.((....)).).)) | 52.5 | -31.4 |
| GCGTGGGGAAACTCGCGC (((.(.(....).).))) | 54 | -35.6 |
| GCGTGGGGACGC ((((....)))) | 52.6 | -21.1 |
| GCGTGGTGACGC ((((....)))) | 55.1 | -17.3 |
| GCGTGTCTACGC ((((....)))) | 57.8 | -25.8 |
| GCGTGTGCACGC ((((....)))) | 57.2 | -29.9 |
| GCGTGTGGAAACACATGC ((.((((....)))).)) | 57.5 | -42 |
| GCGTGTTCACGC ((((....)))) | 59.5 | -29 |
| GCGTTAAAACGC ((((....)))) | 50.3 | -21.4 |
| GCGTTAAACGC ((((...)))) | 50.9 | -19 |
| GCGTTACTACGC ((((....)))) | 54.8 | -26.7 |
| GCGTTAGAAATAACGC ((((((....)))))) | 57.6 | -37.8 |
| GCGTTAGAACGC ((((....)))) | 52.8 | -20.3 |
| GCGTTAGGAAACCAACGC (((((.(....).))))) | 49.8 | -44.9 |
| GCGTTAGGAAACTAACGC (((((((....))))))) | 65.8 | -50.9 |
| GCGTTCAAACGC ((((....)))) | 53.1 | -24.5 |
| GCGTTCACACGC ((((....)))) | 52.8 | -22.6 |

| Sequence | Tm [1] [°C] | folding enthalpy [2] [kcal/mol] |
| --- | --- | --- |
| GCGTTCCACGC ((((...)))) | 59.7 | -25.3 |
| GCGTTCGAAAGAAAACGC ((((((....)))..))) | 49 | -27.3 |
| GCGTTCGAAAGAAACCGC ((((((....)))..))) | 36.9 | -25.2 |
| GCGTTCGAAAGAATGCGC ((((((....)))..))) | 57.3 | -28.8 |
| GCGTTGAACGC ((((...)))) | 54.1 | -18.2 |
| GCGTTGAGACGC ((((....)))) | 56.6 | -29.7 |
| GCGTTGCAACGC ((((....)))) | 59 | -33.5 |
| GCGTTGCGAAAGCAGAGC ((..(((....)))..)) | 63.4 | -35.8 |
| GCGTTGCGAAAGCCAGGC ((.(.((....)).).)) | 40.3 | -16.9 |
| GCGTTGCGAAAGCCGCGC (((..((....))..))) | 63.3 | -21.9 |
| GCGTTGCGAAAGCGCCGC (((..((....))..))) | 58.4 | -14.8 |
| GCGTTGCGAAAGCTAAGC ((.(.((....)).).)) | 59.2 | -26.9 |
| GCGTTGCGAAAGCTATGC ((.(.((....)).).)) | 48.6 | -23.7 |
| GCGTTGCGAAAGCTGCGC (((..((....))..))) | 65.1 | -36.3 |
| GCGTTGGGAAACCAGTGC ((..(((....)))..)) | 36.5 | -24.1 |
| GCGTTGGGAAACCGATGC ((.(.((....)).).)) | 44 | -25.9 |
| GCGTTGGGAAACTAACGC (((((.(....).))))) | 55.5 | -47.8 |
| GCGTTTACACGC ((((....)))) | 54.3 | -23.2 |
| GCGTTTAGACGC ((((....)))) | 54 | -27.3 |
| GCGTTTGAACGC ((((....)))) | 56.7 | -20.3 |
| GCGTTTGCACGC ((((....)))) | 54.3 | -19.1 |
| GCGTTTGGAAACAAACAC (.(((((....))))).) | 40.6 | -12.8 |
| GCGTTTGGAAACAAGTGC ((..(((....)))..)) | 31.4 | -15.8 |
| GCGTTTTACGC ((((...)))) | 60.6 | -23 |
| GCGTTTTGACGC ((((....)))) | 55.2 | -25.2 |

| Sequence | Tm [1] [°C] | folding enthalpy [2] [kcal/mol] |
| --- | --- | --- |
| GCTAAACCGAAAGGTAGC (((..(((....)))))) | 44.5 | -26.1 |
| GCTAAAGAAATTTAGC ((((((....)))))) | 41.7 | -28.8 |
| GCTAACCGAAAGGTAGC (((.(((....)))))) | 55.3 | -31.9 |
| GCTAACGAAAGTTGCAGC ((((((....)))..))) | 39 | -15.5 |
| GCTAACGGAAACGTCAGC (((.(((....))).))) | 42.1 | -26.6 |
| GCTAAGCGAAAGCCTGGC ((.(.((....)).).)) | 35.5 | -17.9 |
| GCTAAGCGAAAGCGTCGC ((.(.((....)).).)) | 45.8 | -14 |
| GCTAAGCGAAAGCTAGC (((.(((....)))))) | 56.1 | -31.8 |
| GCTAAGCGAAAGCTCAGC (((.(((....))).))) | 48 | -31.6 |
| GCTAAGCGAAAGCTGTGC ((..(((....)))..)) | 48.6 | -18.1 |
| GCTAAGCGAAAGCTTGGC ((.((((....)))).)) | 62.9 | -34.3 |
| GCTAAGGGAAACCCTAGC ((((.((....)).)))) | 42.7 | -32.5 |
| GCTAAGGGAAACCTCAGC (((.(((....))).))) | 34.2 | -27.4 |
| GCTAAGGGAAACTTTGGC ((.((.(....).)).)) | 27.9 | -10.8 |
| GCTAATGCGAAAGCAAGC (((..(((....)))))) | 36.1 | -16.4 |
| GCTAATGGAAACATCAGC (((.(((....))).))) | 32.5 | -22.2 |
| GCTAATGGAAACATTAGC (((((((....))))))) | 56 | -45.4 |
| GCTACACGAAAGTGAAGC (((.(((....))).))) | 54.2 | -35.3 |
| GCTACAGGAAACTGTGGC ((.((((....)))).)) | 51.8 | -39 |
| GCTACATCGAAAGATAGC (((..(((....)))))) | 33.8 | -16.7 |
| GCTACCCGAAAGGGAAGC (((.(((....))).))) | 58.6 | -32.5 |
| GCTACCCGAAAGGGCAGC (((.(((....))).))) | 57.8 | -32.9 |
